Our source for the viability, differential viability (reversal) and inhibition values is PubChem BioAssay.

A short description of assay [1]: reduced viability of SK-BR-3 breast cancer cells – cell-based, 24 h, human, pilot screen (AID 572).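 Note: compound exposure lasted between 18 and 24 h rather than exactly 24 h; 100% = carrier-treated control wells.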 The note with it: SK-BR-3 viability, CellTiter-Glo luminescence, at 10 µM, stronger effect = lower value. On the technique in general: In ATP-based viability assays light output follows the ATP content of the culture.
Assay [2] is described as follows: HUVEC growth inhibition – cell-based, human, primary screen (AID 575;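 active = viability at or below 30% in both replicate assays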;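 note: 100% = median of untreated cell wells with 0.1% DMSO on each plate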). The settings on record: HUVEC proliferation, CellTiter-Glo luminescence, 72 h; at 10 µM; stronger effect = lower value. Summed up:
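system = HUVEC primary cells | amount = 1250 cells/well | buffer or medium = supplemented EBM, 2% fetal bovine serum | dosing = single-point 10 µM, DMSO 0.1% final | times = 72 h compound incubation | detection = CTG luminescence | read-out = % viability relative to median vehicle-well signal on each plate | control set = vehicle and MePR control wells | format = collagen-coated 384-well format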

The nature of assay [3]: H69AR cell proliferation blockers – human, duplicate replicates, primary screen (AID 580;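 active = viability at or under a set limit in both replicates, limit being median viability minus 3 SD, cut at about 48% in these data, passing the limit was not always enough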;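 note: 100% = mean luminescence of untreated wells and 0% = no signal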). The settings on record: H69AR lung tumor cells viability, ATP luminescence, 72 h; at 10 µM; stronger effect = lower value.
The nature of assay [4]: MRP1 drug-resistance reversers in H69AR cells – cell-based, doxorubicin co-treatment, pilot screen (AID 601;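 active = viability loss from added drug above about 55%, and viability with drug at most 40%, in both replicates, limit read from the data, passing the limit was not always enough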). The note with it: CellTiter-Glo, 72 h, at 10 µM; for differential viability (reversal): stronger effect = higher value.
A short description of assay [5]: yeast transport mutant growth inhibition pilot in 384-well plates, post-Golgi transport modulator project (AID 636; in the data active = inhibition above about 31%). The settings on record: absorbance 615 nm, about 18 h, stronger effect = higher value.
The nature of assay [6]: growth suppression of yeast trafficking mutant, preliminary HTS, modulators of trafficking downstream of Golgi apparatus project, 1536-format plate, OD 615 nm (AID 637; in the data active = inhibition above about 30%). The settings on record: yeast transport mutant growth, absorbance 615 nm, 18 h; stronger effect = higher value.
The mark [7] stands for this setting: H69AR cells + 2 uM doxorubicin, measured here: viability with 2 uM doxorubicin, stronger effect = lower value.
Where [8] appears, read: H69AR cells, compound alone cytotoxicity.

Active and inactive are the calls of the source.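 Rule for the calls, unless noted: active = viability at or below 10% of carrier control in both of two separate runs; inconclusive = viability at or below 10% in only one of the two runs; inactive = the rest.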

What is called viability is a read-out of living cells in per cent, often relative to untreated cells. The inhibition is the relative decrease from the control value, in per cent. On to `CCOC(=O)C1CCN(C(=O)Nc2ccc3nc(C)c(C)nc3c2)CC1`, for which the viability in assay [1] is 101% (inactive); in assay [2], 109% (inactive); in assay [3], 95.5% (inactive); in assay [4] (setting [7]) it was 79.6%; in assay [4] (setting [8]), 95.5%. The differential viability (reversal) in assay [4] (H69AR cells + 2 uM doxorubicin) is 15.9% (inactive). Further, the figures for the inhibition in assay [5] and in assay [6] were -3.87% (inactive) and -1.09% (inactive), respectively.

Regarding `O=C1[C@@H]2C(c3ccccc3Cl)=NO[C@@H]2C(=O)N1Cc1ccccc1`, the viability is 96% (inactive) in assay [1]; 116% (inactive) in assay [2]; 104% (inactive) in assay [3]; 100% in assay [4] (setting [7]); 104% in assay [4] (setting [8]). For the same molecule, in assay [4] (H69AR cells + 2 uM doxorubicin), the differential viability (reversal) was 4.24% (inactive). Further, the inhibition is -6.76% (inactive) in assay [5] and 3.09% (inactive) in assay [6].

With `CCCCc1c(O)nc(N2CCN(Cc3ccccc3)CC2)[nH]c1=O`, the viability was 93% (inactive) in assay [1]; 98.8% (inactive) in assay [2]; 96.1% (inactive) in assay [3]; 97.8% in assay [4] (setting [7]); 96.1% in assay [4] (setting [8]). Further, in assay [4] (H69AR cells + 2 uM doxorubicin), the differential viability (reversal) is -1.67% (inactive). Moreover, the figures for the inhibition in assay [5] and in assay [6] were -7.16% (inactive) and -1.82% (inactive), respectively.

Take `Cc1ccc(NC(=O)CN(C)S(=O)(=O)c2cccc3nsnc23)cc1Cl`: the viability in assay [1] is 103% (inactive); in assay [2] it was 83.3% (inactive); in assay [3], 84.5% (inactive); in assay [4] (setting [7]), 92.2%; in assay [4] (setting [8]) it was 84.5%. The differential viability (reversal) in assay [4] (H69AR cells + 2 uM doxorubicin) was -7.79% (inactive). The inhibition was 1.76% (inactive) in assay [5] and -3.09% (inactive) in assay [6].

As to `CS(=O)(=O)N1CCc2cc(S(=O)(=O)Nc3ccc4oc5c(c4c3)CCCC5)ccc21`, the viability in assay [1] is 76% (inactive); in assay [2], 43.3% (inactive); in assay [3], 88.9% (inactive); in assay [4] (setting [7]), 103%; in assay [4] (setting [8]), 88.9%. Also, the differential viability (reversal) in assay [4] (H69AR cells + 2 uM doxorubicin) was -13.8% (inactive). Besides, the inhibition in assay [5] was -2.47% (inactive); in assay [6], 0% (inactive).

In the case of `C=CCN1C(=O)CS/C1=C(\C#N)S(=O)(=O)c1ccc(C)cc1`, the viability is 114% (inactive) in assay [1]; 96.2% (inactive) in assay [2]; 85.5% (inactive) in assay [3]; 88.2% in assay [4] (setting [7]); 85.5% in assay [4] (setting [8]). Besides, the differential viability (reversal) in assay [4] (H69AR cells + 2 uM doxorubicin) is -2.67% (inactive). Further, the inhibition in assay [5] is -5.62% (inactive); in assay [6], -1.45% (inactive).

In the case of `CC(C)OC(=O)c1cccc(C(=O)O)n1`, the viability in assay [1] is 110% (inactive); in assay [2], 91% (inactive); in assay [3], 96% (inactive); in assay [4] (setting [7]), 94.1%; in assay [4] (setting [8]), 96%. In assay [4] (H69AR cells + 2 uM doxorubicin), the differential viability (reversal) is 1.99% (inactive). The inhibition in assay [5] is -1.69% (inactive); in assay [6], -5.57% (inactive).

`Cc1cccc(N2CCN(C(=O)C3CCCN(S(=O)(=O)c4cnc[nH]4)C3)CC2C)c1` (centres undefined): the viability in assay [1] was 90% (inactive); in assay [2], 90.2% (inactive); in assay [3], 95.6% (inactive); in assay [4] (setting [7]), 88.7%; in assay [4] (setting [8]), 95.6%. Besides, the differential viability (reversal) in assay [4] (H69AR cells + 2 uM doxorubicin) is 6.94% (inactive). Also, the inhibition in assay [5] was -0.26% (inactive); in assay [6] it was -0.98% (inactive).

Consider `CCN(CC)CCCN1C(=O)C(O)=C(C(C)=O)C1c1cccc(OC)c1` (centres undefined), for which the viability in assay [1] is 97% (inactive); in assay [2], 101% (inactive); in assay [3] it was 93% (inactive); in assay [4] (setting [7]) it was 87.3%; in assay [4] (setting [8]) it was 93%. Besides, the differential viability (reversal) in assay [4] (H69AR cells + 2 uM doxorubicin) is 5.69% (inactive). Also, the inhibition was -3.51% (inactive) in assay [5] and -2.73% (inactive) in assay [6].

As for `CC(C)NCC(O)COc1cccc2[nH]ccc12` (centres undefined), the viability in assay [1] was 111% (inactive); in assay [2], 78.3% (inactive); in assay [3], 99.2% (inactive); in assay [4] (setting [7]), 101%; in assay [4] (setting [8]), 99.2%. Besides, the differential viability (reversal) in assay [4] (H69AR cells + 2 uM doxorubicin) is -1.55% (inactive). The inhibition in assay [5] is -3.25% (inactive); in assay [6], -3.17% (inactive).

As for `O=C(CN(CC1CCCO1)S(=O)(=O)c1ccc(S(=O)(=O)NC2CC2)cc1)Nc1ccccc1` (centres undefined), the viability was 109% (inactive) in assay [1]; 96.9% (inactive) in assay [2]; 95.3% (inactive) in assay [3]; 96.8% in assay [4] (setting [7]); 95.3% in assay [4] (setting [8]). Besides, the differential viability (reversal) in assay [4] (H69AR cells + 2 uM doxorubicin) was -1.47% (inactive). The results for the inhibition in assay [5] and in assay [6] were -2% (inactive) and -9.27% (inactive), respectively.

Turning to `O=C(Nc1ccccc1)N(CCCN1CCOCC1)Cc1cc2cc3c(cc2[nH]c1=O)OCCO3`, the viability is 96% (inactive) in assay [1]; 82.3% (inactive) in assay [2]; 67.6% (inactive) in assay [3]; 64.9% in assay [4] (setting [7]); 67.6% in assay [4] (setting [8]). Moreover, the differential viability (reversal) in assay [4] (H69AR cells + 2 uM doxorubicin) was 2.71% (inactive). In addition, the inhibition in assay [5] was 2.13% (inactive); in assay [6] it was 3.45% (inactive).

`CCc1ccccc1NC(=O)C(CC)Sc1nc2cc3c(cc2c(=O)n1Cc1ccco1)OCO3` (centres undefined): the viability in assay [1] is 95.5% (inactive); in assay [2] it was 62.6% (inactive); in assay [3], 28.3% (active); in assay [4] (setting [7]), 15.1%; in assay [4] (setting [8]), 28.3%. Further, in assay [4] (H69AR cells + 2 uM doxorubicin), the differential viability (reversal) was 13.2% (inactive). The inhibition in assay [5] is -3.47% (inactive); in assay [6], 2.74% (inactive).

As for `Clc1ccc(Cl)c(-c2nn3c(Cn4cnc5ccccc54)nnc3s2)c1`, the viability is 78% (inactive) in assay [1]; 98.5% (inactive) in assay [2]; 102% (inactive) in assay [3]; 96% in assay [4] (setting [7]); 102% in assay [4] (setting [8]). Also, the differential viability (reversal) in assay [4] (H69AR cells + 2 uM doxorubicin) was 6.11% (inactive). Also, the inhibition in assay [5] was -6.3% (inactive); in assay [6] it was -0.18% (inactive).

With `Cc1nnc(NC(=O)CCC(=O)N2CCC(C)CC2)s1`, the viability was 86% (inactive) in assay [1]; 105% (inactive) in assay [2]; 90.8% (inactive) in assay [3]; 88.9% in assay [4] (setting [7]); 90.8% in assay [4] (setting [8]). In assay [4] (H69AR cells + 2 uM doxorubicin), the differential viability (reversal) is 1.93% (inactive). Moreover, the figures for the inhibition in assay [5] and in assay [6] were -3.01% (inactive) and 1.64% (inactive), respectively.

Regarding `Cc1cc(NCC2CCCO2)n2c(nc3ccccc32)c1C#N` (centres undefined), the viability in assay [1] is 79% (inactive); in assay [2], 81.2% (inactive); in assay [3], 71% (inactive); in assay [4] (setting [7]), 32.1%; in assay [4] (setting [8]), 71%. In addition, the differential viability (reversal) in assay [4] (H69AR cells + 2 uM doxorubicin) was 38.9% (inactive). For the same molecule, the inhibition was -6.44% (inactive) in assay [5] and 1.61% (inactive) in assay [6].

As for `Cc1cc(C)nc(SCc2nnc(SCC(=O)Nc3ncc(C)s3)n2Cc2ccco2)n1`, the viability was 91% (inactive) in assay [1]; 97.1% (inactive) in assay [2]; 90.4% (inactive) in assay [3]; 82.6% in assay [4] (setting [7]); 90.4% in assay [4] (setting [8]). In addition, in assay [4] (H69AR cells + 2 uM doxorubicin), the differential viability (reversal) is 7.87% (inactive). Further, the inhibition in assay [5] was -7.87% (inactive); in assay [6], -5.09% (inactive).

As for `COc1ccc2c(c1)C1(Nc3ccccc3-c3nc4ccccc4n31)C(=O)N2` (centres undefined), the viability is 88% (inactive) in assay [1]; 57.2% (inactive) in assay [2]; 82.3% (inactive) in assay [3]; 85.9% in assay [4] (setting [7]); 82.3% in assay [4] (setting [8]). The differential viability (reversal) in assay [4] (H69AR cells + 2 uM doxorubicin) was -3.61% (inactive). The inhibition in assay [5] was -8.49% (inactive); in assay [6], 4.19% (inactive).
